From ChEMBL document CHEMBL1126988, “Quinolone antibacterials containing the new 7-[3-(1-aminoethyl)-1- pyrrolidinyl] side chain: the effects of the 1-aminoethyl moiety and its stereochemical configurations on potency and in vivo efficacy” (J Med Chem, 1993)
≈ marks a conversion by molar mass, not a printed value.

What was measured:
Format in all cases: functional
Escherichia coli [1] = test: Antibacterial activity against Escherichia coli Vogel after oral administration in mouse; settings: Escherichia coli, po; read-out: PD50
Enterococcus faecalis = test: Minimum inhibitory concentration was evaluated in vitro against Enterococcus faecalis MGH-2
Summary of the method: (§1)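 Standard microtitration broth assay against a panel of 10 Gram-positive and Gram-negative organisms. MIC read in µg/mL and averaged over multiple experiments.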

Escherichia coli [2] = test: Antibacterial activity in vitro against Escherichia coli Vogel; settings: Escherichia coli; read-out: MIC; summary of the method: as §1
Staphylococcus aureus [3] = test: Minimum inhibitory concentration was evaluated in vitro against Staphylococcus aureus H 228; summary of the method: as §1
Enterobacter cloacae = test: Minimum inhibitory concentration in vitro against Enterobacter cloacae MA 2646; settings: Enterobacter cloacae; read-out: MIC
Staphylococcus aureus [4] = test: Minimum inhibitory concentration was evaluated in vitro against Staphylococcus aureus UC 76; summary of the method: as §1
Klebsiella pneumoniae = test: Minimum inhibitory concentration was evaluated in vitro against Klebsiella pneumoniae MGH2; settings: Klebsiella pneumoniae; read-out: MIC; summary of the method: as §1
Escherichia coli [5] = test: Antibacterial activity against Escherichia coli Vogel after subcutaneous administration in mouse; settings: Escherichia coli, sc; read-out: PD50
Streptococcus pneumoniae = test: Minimum inhibitory concentration was evaluated in vitro against Streptococcus pneumoniae SV-1; summary of the method: as §1
Streptococcus pyogenes [6] = test: Antibacterial activity measured as mouse protection against Streptococcus pyogenes C 203 after subcutaneous administration; settings: Streptococcus pyogenes, C 203, sc; read-out: PD50
Streptococcus pyogenes [7] = test: Compounds were evaluated in vivo for antibacterial activity for mouse protection against Streptococcus pyogenes C 203 after oral administration; settings: Streptococcus pyogenes, C 203, po; read-out: PD50
Pseudomonas aeruginosa = test: Minimum inhibitory concentration was evaluated in vitro against Pseudomonas aeruginosa UI-18; settings: Pseudomonas aeruginosa; read-out: MIC; summary of the method: as §1
Streptococcus pyogenes [8] = test: Minimum inhibitory concentration was evaluated in vitro against Streptococcus pyogenes C 203; summary of the method: as §1
Providencia rettgeri = test: Minimum inhibitory concentration was evaluated in vitro against Providencia rettgeri M1771; settings: Providencia rettgeri; read-out: MIC; summary of the method: as §1
[9] = Enterococcus faecalis, read-out: MIC
[10] = Staphylococcus aureus, read-out: MIC
[11] = Streptococcus pneumoniae, read-out: MIC
[12] = Streptococcus pyogenes, read-out: MIC

Compound	ED50 (Escherichia coli [1]) [mg/kg]	MIC (Enterococcus faecalis; [9]) [µg/mL]	MIC (Escherichia coli [2]) [µg/mL]	MIC (Staphylococcus aureus [3]; [10]) [µg/mL]	MIC (Enterobacter cloacae) [µg/mL]	MIC (Staphylococcus aureus [4]; [10]) [µg/mL]	MIC (Klebsiella pneumoniae) [µg/mL]	ED50 (Escherichia coli [5]) [mg/kg]	MIC (Streptococcus pneumoniae; [11]) [µg/mL]	ED50 (Streptococcus pyogenes [6]) [mg/kg]	ED50 (Streptococcus pyogenes [7]) [mg/kg]	MIC (Pseudomonas aeruginosa) [µg/mL]	MIC (Streptococcus pyogenes [8]; [12]) [µg/mL]	MIC (Providencia rettgeri) [µg/mL]	MIC (Enterococcus faecalis) [µg/mL]	MIC (Staphylococcus aureus [3]) [µg/mL]	MIC (Staphylococcus aureus [4]) [µg/mL]	MIC (Streptococcus pneumoniae) [µg/mL]	MIC (Streptococcus pyogenes [8]) [µg/mL]
CNCC1CCN(c2cc3c(cc2F)c(=O)c(C(=O)O)cn3C2CC2)C1 (centres undefined)	35	0.1 (≈ 0.278 µM)	0.1 (≈ 0.278 µM)	0.2 (≈ 0.556 µM)	0.2 (≈ 0.556 µM)	0.025 (≈ 0.0696 µM)	0.2 (≈ 0.556 µM)	2	0.05 (≈ 0.139 µM)	5	> 50	0.8 (≈ 2.23 µM)	0.05 (≈ 0.139 µM)	0.4 (≈ 1.11 µM)	–	–	–	–	–
CNCC1CCN(c2nc3c(cc2F)c(=O)c(C(=O)O)cn3C2CC2)C1 (centres undefined)	3	0.2 (≈ 0.555 µM)	0.1 (≈ 0.277 µM)	0.2 (≈ 0.555 µM)	0.2 (≈ 0.555 µM)	0.025 (≈ 0.0694 µM)	0.2 (≈ 0.555 µM)	1	0.025 (≈ 0.0694 µM)	7	21	0.8 (≈ 2.22 µM)	0.05 (≈ 0.139 µM)	0.4 (≈ 1.11 µM)	–	–	–	–	–
CCn1cc(C(=O)O)c(=O)c2cc(F)c(N3CCC(C(C)NC)C3)c(OC)c21 (racemic)	22	0.025 (≈ 0.0639 µM)	0.2 (≈ 0.511 µM)	0.025 (≈ 0.0639 µM)	0.8 (≈ 2.04 µM)	0.003 (≈ 0.00766 µM)	0.2 (≈ 0.511 µM)	4	0.013 (≈ 0.0332 µM)	0.3	2	1.6 (≈ 4.09 µM)	0.013 (≈ 0.0332 µM)	0.4 (≈ 1.02 µM)	–	–	–	–	–
CCN[C@H](C)[C@H]1CCN(c2nc3c(cc2F)c(=O)c(C(=O)O)cn3-c2ccc(F)cc2F)C1 (racemic)	25	0.2 (≈ 0.434 µM)	0.4 (≈ 0.869 µM)	0.05 (≈ 0.109 µM)	0.8 (≈ 1.74 µM)	0.013 (≈ 0.0282 µM)	0.8 (≈ 1.74 µM)	13	0.1 (≈ 0.217 µM)	2	2	3.1 (≈ 6.73 µM)	0.1 (≈ 0.217 µM)	1.6 (≈ 3.47 µM)	–	–	–	–	–
CCn1cc(C(=O)O)c(=O)c2cc(F)c(N3CCC(N)C3)c(OC)c21 (centres undefined)	13	0.4 (≈ 1.14 µM)	0.2 (≈ 0.572 µM)	0.2 (≈ 0.572 µM)	0.2 (≈ 0.572 µM)	0.05 (≈ 0.143 µM)	0.2 (≈ 0.572 µM)	7	0.4 (≈ 1.14 µM)	25	74	0.8 (≈ 2.29 µM)	0.2 (≈ 0.572 µM)	0.4 (≈ 1.14 µM)	–	–	–	–	–
CCN[C@H](C)[C@H]1CCN(c2cc3c(cc2F)c(=O)c(C(=O)O)cn3C2CC2)C1 (mixture of isomers; form 2)	13	–	0.2	–	0.2	–	0.4	2	–	1	8	6.3	–	0.8	0.1	0.1	0.025	0.05	0.05
NCC1CCN(c2c(F)cc3c(=O)c(C(=O)O)cn(C4CC4)c3c2F)C1 (centres undefined)	6	0.013 (≈ 0.0358 µM)	0.025 (≈ 0.0688 µM)	0.013 (≈ 0.0358 µM)	0.013 (≈ 0.0358 µM)	0.003 (≈ 0.00826 µM)	0.05 (≈ 0.138 µM)	1	0.006 (≈ 0.0165 µM)	0.4	4	0.2 (≈ 0.55 µM)	0.003 (≈ 0.00826 µM)	0.1 (≈ 0.275 µM)	–	–	–	–	–
CN[C@H](C)[C@@H]1CCN(c2c(F)cc3c(=O)c(C(=O)O)cn(C4CC4)c3c2OC)C1	12	0.05 (≈ 0.124 µM)	0.1 (≈ 0.248 µM)	0.05 (≈ 0.124 µM)	0.1 (≈ 0.248 µM)	0.013 (≈ 0.0322 µM)	0.2 (≈ 0.496 µM)	3	0.013 (≈ 0.0322 µM)	1	4	3.1 (≈ 7.68 µM)	0.025 (≈ 0.062 µM)	0.4 (≈ 0.991 µM)	–	–	–	–	–
COc1c(N2CCC(C)(CN)C2)c(F)cc2c(=O)c(C(=O)O)cn(C3CC3)c12 (centres undefined)	18	0.025 (≈ 0.0642 µM)	0.1 (≈ 0.257 µM)	0.025 (≈ 0.0642 µM)	0.1 (≈ 0.257 µM)	0.006 (≈ 0.0154 µM)	0.2 (≈ 0.514 µM)	3	0.013 (≈ 0.0334 µM)	1	5	1.6 (≈ 4.11 µM)	0.013 (≈ 0.0334 µM)	0.4 (≈ 1.03 µM)	–	–	–	–	–
CCn1cc(C(=O)O)c(=O)c2cc(F)c(N3CCC(CN)C3)c(F)c21 (centres undefined)	90	0.1 (≈ 0.285 µM)	0.1 (≈ 0.285 µM)	0.1 (≈ 0.285 µM)	0.2 (≈ 0.569 µM)	0.1 (≈ 0.285 µM)	0.4 (≈ 1.14 µM)	1	0.1 (≈ 0.285 µM)	5	100	0.4 (≈ 1.14 µM)	0.05 (≈ 0.142 µM)	0.4 (≈ 1.14 µM)	–	–	–	–	–
NCC1CCN(c2c(F)c(N)c3c(=O)c(C(=O)O)cn(C4CC4)c3c2F)C1 (centres undefined)	12	0.013 (≈ 0.0344 µM)	0.013 (≈ 0.0344 µM)	0.006 (≈ 0.0159 µM)	0.025 (≈ 0.0661 µM)	0.003 (≈ 0.00793 µM)	0.025 (≈ 0.0661 µM)	1	0.003 (≈ 0.00793 µM)	0.6	11	0.1 (≈ 0.264 µM)	0.003 (≈ 0.00793 µM)	0.05 (≈ 0.132 µM)	–	–	–	–	–
